Source: PMC7586065 (Neoplasia (New York, N.Y.), 2020)
Like-named read-outs stand apart in the source and are kept apart here. Blank lines part the entries; values can stand above or below the compound they belong to.

Assays:
PI3Kα [1] = conditions: cited from earlier work
PI3Kγ [2] = conditions: cited from earlier work
Pfeiffer = conditions: data in the literature; cited from earlier work
OCI-LY19 = conditions: data in the literature; cited from earlier work
Toledo = conditions: data in the literature; cited from earlier work
WSU-DLCL2 = conditions: data in the literature; cited from earlier work
PI3Kα [3] = biological target: PI3Kα (Mus musculus, UniProt P42337); assay: Cell-based pAKT AlphaLISA, IGF-1 stimulated C2C12 cells
PI3Kγ [4] = biological target: PI3Kγ (Mus musculus, UniProt Q9JHG7); assay: Cell-based pAKT AlphaLISA, C5a stimulated RAW264.7 cells
In short: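 RAW264.7 cells (DMEM, 10% FBS, penicillin/streptomycin, 37 °C) were stimulated with 80 ng/mL C5a for 5 min and given ten test-compound concentrations (0–100 µM) in triplicate. The PI3Kδ comparator used Raji cells stimulated with 3 µg/mL anti-IgM F(ab')2 for 10 min, dosed 0–3000 nM. pAKT was quantified by AlphaLISA, and IC50 was taken from signal–concentration curves.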

[5] = Pharmacokinetics in xenograft model; assay type: in vivo, SCID mice; conditions: CB17 SCID, mouse, plasma, po
In short: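 CB17 SCID mice bearing subcutaneous SU-DHL-6 tumours received test compound orally once daily in 1% carboxymethylcellulose/0.5% Tween 80. Heparinised blood was drawn predose and at 10, 30, 60, 120, 360, 600 and 1440 min on days 1 and 14. Plasma was spun at 4500 rpm, 10 min, 4 °C, then assayed by LC-MS/MS against a stable-isotope internal standard. Sub-LLOQ values were excluded.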

PI3Kδ signaling = conditions: read-out: EC50 of inhibition of PI3Kδ signaling; cell-based assay; cited from earlier work
[6] = 100 mg/kg, 100 mg/kg once daily oral, day 1
[7] = 100 mg/kg, 100 mg/kg once daily oral, day 14
[8] = 200 mg/kg, 200 mg/kg once daily oral, day 1
[9] = 200 mg/kg, 200 mg/kg once daily oral, day 14

Chain of PI3Kα (P42337 whole entry): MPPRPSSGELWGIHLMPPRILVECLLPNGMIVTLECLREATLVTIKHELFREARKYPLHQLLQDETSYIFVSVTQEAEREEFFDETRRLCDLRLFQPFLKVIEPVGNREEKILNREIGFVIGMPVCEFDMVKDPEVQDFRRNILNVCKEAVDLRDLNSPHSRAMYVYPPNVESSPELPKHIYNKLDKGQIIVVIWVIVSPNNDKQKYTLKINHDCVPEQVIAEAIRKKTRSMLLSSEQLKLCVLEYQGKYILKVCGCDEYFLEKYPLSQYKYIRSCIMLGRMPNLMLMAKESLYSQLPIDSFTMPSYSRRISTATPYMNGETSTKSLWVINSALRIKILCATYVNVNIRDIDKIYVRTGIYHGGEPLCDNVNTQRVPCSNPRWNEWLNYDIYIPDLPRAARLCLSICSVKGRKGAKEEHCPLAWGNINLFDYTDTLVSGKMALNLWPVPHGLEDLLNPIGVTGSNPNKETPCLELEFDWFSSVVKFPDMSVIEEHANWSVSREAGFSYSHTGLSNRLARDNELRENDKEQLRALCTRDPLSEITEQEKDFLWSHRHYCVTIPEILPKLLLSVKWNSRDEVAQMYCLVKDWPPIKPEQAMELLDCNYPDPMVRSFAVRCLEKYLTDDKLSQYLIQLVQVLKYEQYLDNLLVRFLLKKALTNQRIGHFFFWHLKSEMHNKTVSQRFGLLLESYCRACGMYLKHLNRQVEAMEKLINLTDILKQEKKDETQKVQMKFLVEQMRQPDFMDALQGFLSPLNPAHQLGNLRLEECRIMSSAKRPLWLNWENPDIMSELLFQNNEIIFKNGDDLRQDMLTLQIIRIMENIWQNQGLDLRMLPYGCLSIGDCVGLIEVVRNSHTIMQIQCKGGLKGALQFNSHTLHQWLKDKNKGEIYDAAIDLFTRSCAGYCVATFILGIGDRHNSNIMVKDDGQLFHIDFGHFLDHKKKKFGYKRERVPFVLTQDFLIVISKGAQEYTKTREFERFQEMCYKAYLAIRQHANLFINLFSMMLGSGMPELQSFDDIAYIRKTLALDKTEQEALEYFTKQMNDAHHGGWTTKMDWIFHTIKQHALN
Chain of PI3Kα (P26450 whole entry partner): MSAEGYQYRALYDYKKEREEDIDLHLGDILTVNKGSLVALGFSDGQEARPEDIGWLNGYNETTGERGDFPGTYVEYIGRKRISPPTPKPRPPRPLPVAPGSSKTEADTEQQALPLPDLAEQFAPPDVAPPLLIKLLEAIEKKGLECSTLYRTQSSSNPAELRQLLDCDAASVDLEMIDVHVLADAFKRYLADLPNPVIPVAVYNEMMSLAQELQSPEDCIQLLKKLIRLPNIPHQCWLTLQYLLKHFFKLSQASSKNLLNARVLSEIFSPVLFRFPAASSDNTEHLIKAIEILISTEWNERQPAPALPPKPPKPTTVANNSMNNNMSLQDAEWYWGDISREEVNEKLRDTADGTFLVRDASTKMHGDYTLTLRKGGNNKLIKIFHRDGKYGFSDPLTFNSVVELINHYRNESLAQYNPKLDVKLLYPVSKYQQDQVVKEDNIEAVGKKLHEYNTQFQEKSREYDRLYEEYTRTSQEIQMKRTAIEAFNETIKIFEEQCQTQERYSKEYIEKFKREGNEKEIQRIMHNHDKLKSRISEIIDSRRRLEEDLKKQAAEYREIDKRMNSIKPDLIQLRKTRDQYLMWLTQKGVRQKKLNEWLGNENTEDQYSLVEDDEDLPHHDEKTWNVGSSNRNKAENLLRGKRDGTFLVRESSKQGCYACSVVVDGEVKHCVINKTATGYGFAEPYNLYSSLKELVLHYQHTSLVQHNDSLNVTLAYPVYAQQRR
Chain of PI3Kγ (Q9JHG7 whole entry): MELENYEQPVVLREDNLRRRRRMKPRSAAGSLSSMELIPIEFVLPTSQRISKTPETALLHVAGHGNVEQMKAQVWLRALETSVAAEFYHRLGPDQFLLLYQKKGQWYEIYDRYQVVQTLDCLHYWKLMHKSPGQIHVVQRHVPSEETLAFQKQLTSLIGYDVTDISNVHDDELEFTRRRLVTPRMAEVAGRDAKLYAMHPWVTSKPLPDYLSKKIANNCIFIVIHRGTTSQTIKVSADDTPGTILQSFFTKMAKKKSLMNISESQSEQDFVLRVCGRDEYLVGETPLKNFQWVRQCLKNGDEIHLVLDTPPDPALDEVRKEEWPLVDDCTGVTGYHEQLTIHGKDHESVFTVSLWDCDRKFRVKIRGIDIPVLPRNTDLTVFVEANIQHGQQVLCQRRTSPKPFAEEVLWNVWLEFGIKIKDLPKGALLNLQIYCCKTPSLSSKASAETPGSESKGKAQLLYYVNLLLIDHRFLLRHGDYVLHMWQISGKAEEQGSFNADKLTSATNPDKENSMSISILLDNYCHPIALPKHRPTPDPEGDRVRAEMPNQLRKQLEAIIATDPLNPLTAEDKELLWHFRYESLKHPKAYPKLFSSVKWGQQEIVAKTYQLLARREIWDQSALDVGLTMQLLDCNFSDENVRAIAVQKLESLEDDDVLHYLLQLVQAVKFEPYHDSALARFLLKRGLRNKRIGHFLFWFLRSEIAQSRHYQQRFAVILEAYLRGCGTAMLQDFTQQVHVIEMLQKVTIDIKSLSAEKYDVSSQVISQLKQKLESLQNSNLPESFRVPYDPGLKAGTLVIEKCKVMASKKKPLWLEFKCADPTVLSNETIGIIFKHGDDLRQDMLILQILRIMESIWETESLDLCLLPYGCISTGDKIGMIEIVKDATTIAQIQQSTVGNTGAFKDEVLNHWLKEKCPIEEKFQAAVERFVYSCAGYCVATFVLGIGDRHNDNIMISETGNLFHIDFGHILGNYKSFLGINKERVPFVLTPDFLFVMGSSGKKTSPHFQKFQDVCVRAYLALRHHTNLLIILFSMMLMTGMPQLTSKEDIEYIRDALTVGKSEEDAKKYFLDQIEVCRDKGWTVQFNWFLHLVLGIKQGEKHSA

SMILES: COc1c(OCCCN2CCOCC2)ccc2c1N=C(NC(=O)c1cnc(N)nc1)N1CCN=C21 [Copanlisib]
IC50 (Pfeiffer): 0.849 nM
IC50 (OCI-LY19): 1990 nM
IC50 (Toledo): 3500 nM
IC50 (WSU-DLCL2): 123 nM

IC50 (PI3Kα [3]): > 30000 nM
IC50 (PI3Kγ [4]): 1120 nM
AUC(0-t) [5, 6]: 6930 ng·h/mL
AUC(0-t) [5, 7]: 5520 ng·h/mL
Cmax [5, 6]: 4.17 ± 9.89 µM
Cmax [5, 7]: 5.05 ± 6.05 µM
half-life ([5]; 100 mg/kg, T1/2, 100 mg/kg once daily oral, day 1): 3.4 ± 2 h
half-life ([5]; 100 mg/kg, T1/2, 100 mg/kg once daily oral, day 14): 1.8 ± 0.6 h
Tmax [5, 6]: 0.7 ± 0.3 h
Tmax [5, 7]: 0.4 ± 0.2 h
AUC(0-t) [5, 8]: 29900 ng·h/mL
AUC(0-t) [5, 9]: 22400 ng·h/mL
Cmax [5, 8]: 11.1 µM
Cmax [5, 9]: 8.09 ± 0.93 µM
half-life ([5]; 200 mg/kg, T1/2, 200 mg/kg once daily oral, day 1): 1.9 ± 0.5 h
half-life ([5]; 200 mg/kg, T1/2, 200 mg/kg once daily oral, day 14): 4.3 ± 1.1 h
Tmax [5, 8]: 0.8 ± 0.3 h
Tmax [5, 9]: 0.7 ± 0.3 h
SMILES: CC[C@H](Nc1ncnc2[nH]cnc12)c1nc2cccc(F)c2c(=O)n1-c1ccccc1 [Idelalisib]
EC50 (PI3Kδ signaling): 8.9 nM
